What was measured:
Mus musculus [1] = test: Hepatotoxicity in nude mouse xenografted with human HeLa cells assessed as edema in liver at 10 to 20 mg/kg, ip after 14 days by hematoxylin and eosin staining based microscopic analysis; type: toxicity, organism-based; conditions: in vivo, 336 h
How it was run: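 HeLa xenograft nude mice with tumours near 100 mm³, randomised to four groups of 28 mice in total. Dosing was intraperitoneal: vehicle, CA-4 10 mg/kg, or test compound at 10 or 20 mg/kg, continued for 14 days. Heart, liver, kidney and spleen were then H&E-stained and examined for inflammatory infiltration, edema, necrosis and cell morphology.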

HeLa [2] = test: Cell cycle arrest in human HeLa cells assessed as accumulation at S phase at 0.10 uM after 24 hrs by propidium iodide staining based flow cytometric analysis (reference value: 17.46%); type: functional
How it was run: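 HepG2 and HeLa cells were exposed to 0, 0.020, 0.040, 0.060, 0.080 or 0.10 µM for 6, 12 or 24 h. DNA content was stained with propidium iodide and analysed by flow cytometry to give the percentage of cells in G0/G1, S and G2/M phases; sub-G1 cells were also recorded.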

HeLa [3] = test: Induction of apoptosis in human HeLa cells assessed as early apoptotic cells at 0.040 uM after 24 hrs by Annexin V-FITC/propidium iodide staining based flow cytometric analysis (reference value: 6.17%); type: functional
How it was run: (§1)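 HepG2 and HeLa cells were exposed to 0, 0.02, 0.040, 0.060, 0.080 and 0.10 µM for 6, 12 and 24 h. Cells were double-stained with Annexin V-FITC/PI and read by flow cytometry. Apoptotic rate was the percentage of FITC-positive cells, counting early plus late apoptotic.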

HeLa [4] = test: Induction of apoptosis in human HeLa cells assessed as viable cells at 0.080 uM after 24 hrs by Annexin V-FITC/propidium iodide staining based flow cytometric analysis (reference value: 88.6%); type: functional; conditions: read-out: Activity; how it was run: as §1
HeLa [5] = test: Induction of apoptosis in human HeLa cells assessed as early apoptotic cells at 0.10 uM after 24 hrs by Annexin V-FITC/propidium iodide staining based flow cytometric analysis (reference value: 6.17%); type: functional; how it was run: as §1
HeLa [6] = test: Induction of apoptosis in human HeLa cells assessed as necrotic cells at 0.10 uM after 24 hrs by Annexin V-FITC/propidium iodide staining based flow cytometric analysis (reference value: 0.242%); type: functional; how it was run: as §1
HepG2 = test: Induction of apoptosis in human HepG2 cells assessed as viable cells at 0.080 uM after 24 hrs by Annexin V-FITC/propidium iodide staining based flow cytometric analysis (reference value: 94.5%); type: functional; conditions: HepG2, 24 h, read-out: Activity; how it was run: as §1
Mus musculus [7] = test: Toxicity in nude mouse xenografted with human HeLa cells assessed as change in mouse kidney weight at 10 to 20 mg/kg, ip after 14 days; type: organism-based; conditions: in vivo, 336 h
Mus musculus [8] = test: Cardiotoxicity in nude mouse xenografted with human HeLa cells assessed as cellular inflammatory infiltration in heart at 10 to 20 mg/kg, ip after 14 days by hematoxylin and eosin staining based microscopic analysis; type: toxicity, organism-based; conditions: in vivo, 336 h
How it was run: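 Excised tumours and heart, liver, kidney and spleen were H&E-stained and examined microscopically. Tumour scoring covered cell arrangement and necrosis. Organ scoring covered inflammatory infiltration, edema, necrosis and cell morphology.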

Question: How did the Activity (Mus musculus [1]) turn out when `COc1cccc(C2=NN(C(=O)c3ccc(C)nc3)C(c3cn(C)c4ccc(OC)cc34)C2)c1` (centres undefined) was run?
Answer: Non-Toxic

Question: What about the Activity (HeLa [2]) of the same compound?
Answer: 17.88%

Question: And the Activity (HeLa [3])?
Answer: 11%

Question: What about the viability at 0.08 µM (HeLa [4]) of the same compound?
Answer: 61.8%

Question: What about the Activity (HeLa [5]) of the same compound?
Answer: 32.8%

Question: And the Activity (HeLa [6])?
Answer: 0.76%

Question: What about the viability at 0.08 µM (HepG2) of the same compound?
Answer: 81.4%

Question: And the Activity (Mus musculus [7])?
Answer: Non-Toxic

Question: And the Activity (Mus musculus [8])?
Answer: Non-Toxic
